Laboratory results published in ChEMBL document CHEMBL4196061, “Novel topoisomerase I inhibitors. Syntheses and biological evaluation of phosphorus substituted quinoline derivates with antiproliferative activity” (Eur J Med Chem, 2018).
pIC50: −log10 of the molar value.

Columns and labels:
[1] = biological target: T1, DNA topoisomerase 1 (Homo sapiens) (UniProt P11387); assay: (§1) Inhibition of recombinant human topoisomerase 1-mediated DNA relaxation expressed in Saccharomyces cerevisiae TopI null strain RS190 at 80 uM using negatively supercoiled pUC18 as substrate pretreated with enzyme for 15 mins followed by substrate addition measured after 15 secs by agarose gel electrophoresis
T1 sequence (whole entry): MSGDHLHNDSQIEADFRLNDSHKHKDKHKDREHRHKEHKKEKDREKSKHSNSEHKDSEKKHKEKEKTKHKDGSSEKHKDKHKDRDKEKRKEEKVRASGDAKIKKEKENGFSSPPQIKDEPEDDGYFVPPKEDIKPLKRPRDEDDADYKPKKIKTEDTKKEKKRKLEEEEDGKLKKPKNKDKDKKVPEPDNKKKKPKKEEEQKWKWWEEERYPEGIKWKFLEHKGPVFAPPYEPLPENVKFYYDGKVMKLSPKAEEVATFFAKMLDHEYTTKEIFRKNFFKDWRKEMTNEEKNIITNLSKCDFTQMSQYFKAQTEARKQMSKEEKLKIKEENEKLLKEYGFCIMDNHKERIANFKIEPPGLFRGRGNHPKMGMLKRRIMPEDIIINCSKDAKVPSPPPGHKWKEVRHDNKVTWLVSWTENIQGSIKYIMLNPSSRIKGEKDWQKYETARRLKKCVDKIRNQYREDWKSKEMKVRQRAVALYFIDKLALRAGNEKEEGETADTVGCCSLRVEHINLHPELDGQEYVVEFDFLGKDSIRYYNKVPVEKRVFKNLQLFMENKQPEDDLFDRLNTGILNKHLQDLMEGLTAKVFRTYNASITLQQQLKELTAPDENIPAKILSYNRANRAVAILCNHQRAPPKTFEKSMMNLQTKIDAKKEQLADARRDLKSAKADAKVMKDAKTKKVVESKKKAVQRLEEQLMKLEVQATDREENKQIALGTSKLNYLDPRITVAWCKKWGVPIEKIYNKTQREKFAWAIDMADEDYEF
Method in brief: (§2)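 Human TopI was expressed from pHT143 (GAL promoter) in yeast RS190 and affinity-purified. Reactions used 110 ng/µL TopI and 0.5 µg supercoiled pUC18 in 20 µl buffer (20 mM Tris–HCl, 0.1 mM Na2EDTA, 10 mM MgCl2, 50 µg/mL acetylated BSA, 150 mM KCl, pH 7.5). Drug was mixed with enzyme before DNA was added, and reactions were stopped with SDS. Products were resolved on 1% agarose in TBE and stained with gel red.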

[2] = biological target: T1, DNA topoisomerase 1 (Homo sapiens); assay: as §1, with “1 min” for “15 secs”; method in brief: as §2
[3] = biological target: T1, DNA topoisomerase 1 (Homo sapiens); assay: as §1, with “3 mins” for “15 secs”; method in brief: as §2
[4] = biological target: T1, DNA topoisomerase 1 (Homo sapiens); assay: as §1, with “60” for “80”, “3 mins” for “15 secs”; method in brief: as §2
[5] = biological target: T1, DNA topoisomerase 1 (Homo sapiens); assay: as §1, with “40” for “80”, “3 mins” for “15 secs”; method in brief: as §2
[6] = biological target: T1, DNA topoisomerase 1 (Homo sapiens); assay: as §1, with “20” for “80”, “3 mins” for “15 secs”; method in brief: as §2
[7] = biological target: T1, DNA topoisomerase 1 (Homo sapiens); assay: as §1, with “10” for “80”, “3 mins” for “15 secs”; method in brief: as §2
A549 = assay: Antiproliferative activity against human A549 cells after 48 hrs by CCK-8 assay; format: functional, cell-based; details: A549, 48 h
Method in brief: (§3)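 Cells seeded at 2-4 x 10^3 per well and grown overnight in 0.1 mL medium with 10% FBS at 37 °C under 5% CO2. Drugs were added on day 2 and cells incubated 48 h. CCK-8 was then added for 2 h at 37 °C and absorbance read at 450 nm. IC50 values were reported.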

SK-OV-3 = assay: Antiproliferative activity against human SKOV3 cells after 48 hrs by CCK-8 assay; format: functional, cell-based; details: SK-OV-3, 48 h; method in brief: as §3
HEK293 = assay: Antiproliferative activity against human HEK293 cells after 48 hrs by CCK-8 assay; details: HEK293, 48 h
MRC5 = assay: Antiproliferative activity against human MRC5 cells after 48 hrs by CCK-8 assay; format: cell-based; details: MRC5, 48 h; method in brief: as §3

SMILES | inhibition [1] | inhibition [2] | inhibition [3] | inhibition [4] | inhibition [5] | inhibition [6] | inhibition [7] | pIC50 (A549) | pIC50 (SK-OV-3) | pIC50 (HEK293) | pIC50 (MRC5)
S=P(c1ccccc1)(c1ccccc1)c1cccc2c1N[C@H](c1ccc3ccccc3c1)C[C@@H]2c1ccccc1 | 76% | 76% | 76% | 28% | 19% | 16% | 15% | 6.57 | < 4.30 | < 4.30 | < 4.30
S=P(c1ccccc1)(c1ccccc1)c1cccc2c1N[C@H](c1ccccc1)C[C@@H]2c1ccccc1 | 81% | 81% | 76% | 0% | 0% | 0% | 0% | 6.80 | < 4.30 | < 4.30 | < 4.30
O=P(c1ccccc1)(c1ccccc1)c1cccc2c1N[C@H](c1ccc(F)cc1)C[C@@H]2c1ccc(F)cc1 | 54% | 50% | 45% |  |  |  |  | 6.60 | 4.75 | 4.62 | < 4.30
O=P(c1ccccc1)(c1ccccc1)c1cccc2c(-c3ccccc3)cc(-c3ccccc3)nc12 | 57% | 57% | 8% |  |  |  |  | 5.92 | 4.84 | 4.86 | < 4.30
O=P(c1ccccc1)(c1ccccc1)c1cccc2c(-c3ccccc3)cc(-c3ccc(F)cc3)nc12 | 28% | 28% | 25% |  |  |  |  | 5.65 | 5.09 | 4.77 | < 4.30
Fc1ccc([C@@H]2C[C@H](c3ccccc3)c3cccc(P(=S)(c4ccccc4)c4ccccc4)c3N2)cc1 | 41% | 39% | 37% |  |  |  |  | 6.57 | < 4.30 | < 4.30 | < 4.30
O=P(c1ccccc1)(c1ccccc1)c1cccc2c1N[C@H](c1cccc3ccccc13)C[C@@H]2c1ccccc1 | 63% | 63% | 45% |  |  |  |  | 5.45 | < 4.30 | < 4.30 | < 4.30
O=P(c1ccccc1)(c1ccccc1)c1cccc2c1N[C@H](c1ccccn1)C[C@@H]2c1ccccc1 | 92% | 85% | 76% | 34% | 24% | 19% | 19% | 5.42 | 4.72 | 4.83 | < 4.30
COc1ccccc1-c1cc(-c2ccccc2)c2cccc(P(=O)(c3ccccc3)c3ccccc3)c2n1 | 90% | 83% | 63% |  |  |  |  | 5.51 | 4.88 | 4.62 | < 4.30
Fc1ccc(-c2cc(-c3ccc(F)cc3)c3cccc(P(=S)(c4ccccc4)c4ccccc4)c3n2)cc1 |  |  |  |  |  |  |  | < 4.30 | < 4.30 | < 4.30 | < 4.30
Fc1ccc([C@H]2C[C@@H](c3ccc(F)cc3)Nc3c2cccc3P(=S)(c2ccccc2)c2ccccc2)cc1 | 85% | 84% | 75% | 19% | 17% | 17% | 17% | 7.52 | < 4.30 | < 4.30 | < 4.30
COc1ccccc1[C@@H]1C[C@H](c2ccccc2)c2cccc(P(=O)(c3ccccc3)c3ccccc3)c2N1 |  |  |  |  |  |  |  | 6.68 | < 4.30 | 4.79 | < 4.30
O=P(c1ccccc1)(c1ccccc1)c1cccc2c1N[C@H](c1ccccc1)C[C@@H]2c1ccccc1 | 52% | 50% | 21% |  |  |  |  | 5.76 | < 4.30 | < 4.30 | < 4.30
Cc1ccc([C@H]2C[C@@H](c3ccccc3)Nc3c2cccc3P(=O)(c2ccccc2)c2ccccc2)cc1 | 28% | 25% | 12% |  |  |  |  | 5.92 | < 4.30 | 4.55 | < 4.30
O=P(c1ccccc1)(c1ccccc1)c1cccc2c1N[C@H](c1ccc(C(F)(F)F)cc1)C[C@@H]2c1ccccc1 | 61% | 56% | 16% |  |  |  |  | 6.30 | < 4.30 | 4.55 | < 4.30
Fc1ccc([C@@H]2C[C@H](c3ccccc3)c3cccc(P(=S)(c4ccccc4)c4ccccc4)c3N2)cc1F | 57% | 50% | 49% |  |  |  |  | 7.10 | < 4.30 | < 4.30 | < 4.30
O=P(c1ccccc1)(c1ccccc1)c1cccc2c(-c3ccccc3)cc(-c3ccc(C(F)(F)F)cc3)nc12 | 31% | 28% | 28% |  |  |  |  | 5.99 | 4.82 | 4.71 | < 4.30
Cc1ccc(-c2cc(-c3ccccc3)nc3c(P(=O)(c4ccccc4)c4ccccc4)cccc23)cc1 | 7% | 7% | 5% |  |  |  |  | 5.12 | 4.76 | 5.05 | < 4.30
FC(F)(F)c1ccc([C@@H]2C[C@H](c3ccccc3)c3cccc(P(=S)(c4ccccc4)c4ccccc4)c3N2)cc1 | 20% | 17% | 17% |  |  |  |  | 6.66 | < 4.30 | < 4.30 | < 4.30
O=P(c1ccccc1)(c1ccccc1)c1cccc2c1N[C@H](c1ccc(F)cc1)C[C@@H]2c1ccccc1 | 55% | 50% | 16% |  |  |  |  | 5.57 | 4.62 | 4.58 | < 4.30
O=P(c1ccccc1)(c1ccccc1)c1cccc2c(-c3ccccc3)cc(-c3cccc4ccccc34)nc12 | 89% | 87% | 65% |  |  |  |  | 5.20 | < 4.30 | 4.26 | < 4.30
FC(F)(F)c1ccc([C@@H]2C[C@H](c3ccccc3)c3cccc(P(c4ccccc4)c4ccccc4)c3N2)cc1 | 61% | 61% | 59% |  |  |  |  | 4.79 | < 4.30 | < 4.30 | < 4.30
O=P(c1ccccc1)(c1ccccc1)c1cccc2c(-c3ccc(F)cc3)cc(-c3ccc(F)cc3)nc12 | 50% | 50% | 13% |  |  |  |  | 5.42 | 5.17 | 4.90 | < 4.30
S=P(c1ccccc1)(c1ccccc1)c1cccc2c(-c3ccccc3)cc(-c3ccccc3)nc12 | 75% | 60% | 24% |  |  |  |  | < 4.30 | < 4.30 | < 4.30 | < 4.30
O=P(c1ccccc1)(c1ccccc1)c1cccc2c(-c3ccccc3)cc(-c3ccccn3)nc12 | 58% | 52% | 11% |  |  |  |  | 5.53 | 4.76 | 4.92 | < 4.30
COc1ccc([C@@H]2C[C@H](c3ccc(C)cc3)c3cccc(P(c4ccccc4)c4ccccc4)c3N2)cc1 | 52% | 52% | 52% |  |  |  |  | 5.61 | < 4.30 | < 4.30 | < 4.30
